Measured values reported in ChEMBL document CHEMBL1629686, “Substrate selectivity and a novel role in inhibitor discrimination by residue 237 in the KPC-2 beta-lactamase” (Antimicrob Agents Chemother, 2010).
≈ marks a conversion by molar mass, not a printed value.

Assays:
Escherichia coli [1] = test: Antimicrobial activity against Escherichia coli DH10B harboring beta-lactamase KPC-2 T237C mutant by agar dilution method in presence of beta-lactamase inhibitor clavulanic acid; type: functional; conditions: K-12 DH10B
Method in brief: (§1)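 LB agar dilution MICs per CLSI criteria, inoculated with a Steers replicator. […] Strains: E. coli DH10B alone, DH10B carrying empty pBC SK(+), or DH10B carrying pBC SK(+)-blaKPC-2 position 237 variants made by site-saturation mutagenesis and confirmed by sequencing. Plasmid selection used 20 mg/liter chloramphenicol.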

Escherichia coli [2] = test: Antimicrobial activity against Escherichia coli DH10B harboring plasmid pBR322-catI carrying beta-lactamase KPC-2 by agar dilution method; type: functional; conditions: K-12 DH10B
Method in brief: (§2)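 LB agar dilution MICs followed CLSI criteria, with inocula applied by Steers replicator. […] Piperacillin-tazobactam was tested at an 8:1 ratio. Wild-type and mutant blaKPC-2 were carried on pBC SK(+), or wild type on pBR322-catI, in E. coli DH10B.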

Escherichia coli [3] = test: Antimicrobial activity against Escherichia coli DH10B harboring beta-lactamase KPC-2 T237Y mutant by agar dilution method; type: functional; conditions: K-12 DH10B; method in brief: as §2
Escherichia coli [4] = test: Antimicrobial activity against Escherichia coli DH10B harboring beta-lactamase KPC-2 T237C mutant by agar dilution method; type: functional; conditions: K-12 DH10B; method in brief: as §2
Escherichia coli [5] = test: Antimicrobial activity against Escherichia coli DH10B harboring beta-lactamase KPC-2 T237S mutant by agar dilution method; type: functional; conditions: K-12 DH10B; method in brief: as §2
Escherichia coli [6] = test: Antimicrobial activity against Escherichia coli DH10B harboring beta-lactamase KPC-2 T237M mutant by agar dilution method; type: functional; conditions: K-12 DH10B; method in brief: as §2
Escherichia coli [7] = test: Antimicrobial activity against Escherichia coli DH10B harboring beta-lactamase KPC-2 T237F mutant by agar dilution method; type: functional; conditions: K-12 DH10B; method in brief: as §2
Escherichia coli [8] = test: Antimicrobial activity against Escherichia coli DH10B harboring beta-lactamase KPC-2 T237N mutant by agar dilution method; type: functional; conditions: K-12 DH10B; method in brief: as §2
Escherichia coli [9] = test: Antimicrobial activity against Escherichia coli DH10B harboring beta-lactamase KPC-2 T237Q mutant by agar dilution method; type: functional; conditions: K-12 DH10B; method in brief: as §2
Escherichia coli [10] = test: Antimicrobial activity against Escherichia coli DH10B harboring beta-lactamase KPC-2 T237N mutant by agar dilution method in presence of beta-lactamase inhibitor clavulanic acid; type: functional; conditions: K-12 DH10B
Method in brief: (§3)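 LB agar dilution MICs by CLSI criteria, applied with a Steers replicator. […] Hosts were E. coli DH10B carrying pBC SK(+) with wild-type blaKPC-2 or a position 237 variant.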

Escherichia coli [11] = test: Antimicrobial activity against Escherichia coli DH10B harboring plasmid […] by agar dilution method; type: functional; conditions: K-12 DH10B; method in brief: as §2
Escherichia coli [12] = test: Antimicrobial activity against Escherichia coli DH10B harboring plasmid pBC SK(+) carrying wild type beta-lactamase KPC-2 by agar dilution method in presence of beta-lactamase inhibitor Sulbactam; type: functional; conditions: K-12 DH10B; method in brief: as §3
Klebsiella pneumoniae [13] = test: Antimicrobial activity against Klebsiella pneumoniae 1534 expressing beta-lactamase KPC-2 by agar dilution method; type: functional
Method in brief: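 MICs were determined by LB agar dilution following CLSI criteria, with a Steers replicator. […] Piperacillin-tazobactam was kept at an 8:1 ratio.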

Escherichia coli [14] = test: Antimicrobial activity against Escherichia coli DH10B harboring beta-lactamase KPC-2 T237I mutant by agar dilution method; type: functional; conditions: K-12 DH10B; method in brief: as §2
Escherichia coli [15] = test: Antimicrobial activity against Escherichia coli DH10B by agar dilution method in presence of beta-lactamase inhibitor clavulanic acid; type: functional; conditions: K-12 DH10B; method in brief: as §1
Escherichia coli [16] = test: Antimicrobial activity against Escherichia coli DH10B harboring beta-lactamase KPC-2 T237W mutant by agar dilution method; type: functional; conditions: K-12 DH10B; method in brief: as §2
Escherichia coli [17] = test: Antimicrobial activity against Escherichia coli DH10B by agar dilution method; type: functional; conditions: K-12 DH10B; method in brief: as §2
Escherichia coli [18] = test: Antimicrobial activity against Escherichia coli DH10B harboring beta-lactamase KPC-2 T237V mutant by agar dilution method; type: functional; conditions: K-12 DH10B; method in brief: as §2
Escherichia coli [19] = test: Antimicrobial activity against Escherichia coli DH10B harboring beta-lactamase KPC-2 T237G mutant by agar dilution method; type: functional; conditions: K-12 DH10B; method in brief: as §2
Escherichia coli [20] = test: Antimicrobial activity against Escherichia coli DH10B harboring beta-lactamase KPC-2 T237H mutant by agar dilution method; type: functional; conditions: K-12 DH10B; method in brief: as §2
Escherichia coli [21] = test: Antimicrobial activity against Escherichia coli DH10B harboring beta-lactamase KPC-2 T237L mutant by agar dilution method; type: functional; conditions: K-12 DH10B; method in brief: as §2
Escherichia coli [22] = test: Antimicrobial activity against Escherichia coli DH10B harboring beta-lactamase KPC-2 T237R mutant by agar dilution method; type: functional; conditions: K-12 DH10B; method in brief: as §2
Escherichia coli [23] = test: Antimicrobial activity against Escherichia coli DH10B harboring beta-lactamase KPC-2 T237P mutant by agar dilution method; type: functional; conditions: K-12 DH10B; method in brief: as §2
Escherichia coli [24] = test: Antimicrobial activity against Escherichia coli DH10B harboring beta-lactamase KPC-2 T237D mutant by agar dilution method; type: functional; conditions: K-12 DH10B; method in brief: as §2
Escherichia coli [25] = test: Antimicrobial activity against Escherichia coli DH10B harboring plasmid pBC SK(+) carrying wild type beta-lactamase KPC-2 by agar dilution method; type: functional; conditions: K-12 DH10B; method in brief: as §2
Escherichia coli [26] = test: Antimicrobial activity against Escherichia coli DH10B harboring beta-lactamase KPC-2 T237A mutant by agar dilution method; type: functional; conditions: K-12 DH10B; method in brief: as §2
Escherichia coli [27] = test: Antimicrobial activity against Escherichia coli DH10B harboring beta-lactamase KPC-2 T237D mutant by agar dilution method in presence of beta-lactamase inhibitor Sulbactam; type: functional; conditions: K-12 DH10B; method in brief: as §3
Escherichia coli [28] = test: Antimicrobial activity against Escherichia coli DH10B harboring beta-lactamase KPC-2 T237E mutant by agar dilution method; type: functional; conditions: K-12 DH10B; method in brief: as §2
Escherichia coli [29] = test: Antimicrobial activity against Escherichia coli DH10B harboring beta-lactamase KPC-2 T237K mutant by agar dilution method; type: functional; conditions: K-12 DH10B; method in brief: as §2
Klebsiella pneumoniae [30] = test: Selectivity index, Ratio of Kcat/Km for Klebsiella pneumoniae 1534 beta-lactamase KPC-2 T237S mutant to ratio of Kcat/Km for Klebsiella pneumoniae 1534 beta-lactamase KPC-2 by spectrophotometric analysis
Method in brief: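 Kinetics used purified enzymes in 10 mM PBS, pH 7.4, room temperature, with 10 nM enzyme and substrate in excess. Km and Vmax came from a Michaelis-Menten fit. kcat/Km of the variant was compared with wild type as ΔΔG = −RT ln of the kcat/Km ratio.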

Escherichia coli [31] = test: Antimicrobial activity against Escherichia coli DH10B harboring beta-lactamase KPC-2 T237N mutant by agar dilution method in presence of beta-lactamase inhibitor Tazobactam; type: functional; conditions: K-12 DH10B
Method in brief: (§4)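 LB agar dilution MICs by CLSI criteria, inoculated with a Steers replicator. […] Strains were E. coli DH10B with or without pBC SK(+) carrying wild-type blaKPC-2 or a position 237 variant.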

Escherichia coli [32] = test: Antimicrobial activity against Escherichia coli DH10B harboring beta-lactamase KPC-2 T237R mutant by agar dilution method in presence of beta-lactamase inhibitor Tazobactam; type: functional; conditions: K-12 DH10B; method in brief: as §4
Klebsiella pneumoniae [33] = test: Activity of Klebsiella pneumoniae 1534 beta-lactamase KPC-2 T237S mutant by spectrophotometric analysis
Method in brief: (§5)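 Purified KPC-2 variant enzymes (periplasmic lysate from E. coli, preparative isoelectric focusing). Hydrolysis followed by diode-array spectrophotometry in 10 mM PBS, pH 7.4, room temperature. Enzyme at 10 nM with substrate in molar excess for pseudo-first-order conditions. Vmax and Km came from a nonlinear least-squares Michaelis-Menten fit.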

Klebsiella pneumoniae [34] = test: Ratio of Kcat/Km for Klebsiella pneumoniae 1534 beta-lactamase KPC-2 T237S mutant by spectrophotometric analysis; method in brief: as §5
Escherichia coli [35] = test: Antimicrobial activity against Escherichia coli DH10B harboring beta-lactamase KPC-2 T237A mutant by agar dilution method in presence of beta-lactamase inhibitor Tazobactam; type: functional; conditions: K-12 DH10B; method in brief: as §4
Escherichia coli [36] = test: Antimicrobial activity against Escherichia coli DH10B harboring beta-lactamase KPC-2 T237G mutant by agar dilution method in presence of beta-lactamase inhibitor Tazobactam; type: functional; conditions: K-12 DH10B; method in brief: as §4

| Structure (SMILES) | MIC (Escherichia coli [2]) [µg/mL] | MIC (Escherichia coli [3]) [µg/mL] | MIC (Escherichia coli [4]) [µg/mL] | MIC (Escherichia coli [5]) [µg/mL] | MIC (Escherichia coli [6]) [µg/mL] | MIC (Escherichia coli [7]) [µg/mL] | MIC (Escherichia coli [8]) [µg/mL] | MIC (Escherichia coli [9]) [µg/mL] | MIC (Escherichia coli [11]) [µg/mL] | MIC (Klebsiella pneumoniae [13]) [µg/mL] | MIC (Escherichia coli [14]) [µg/mL] | MIC (Escherichia coli [16]) [µg/mL] | MIC (Escherichia coli [17]) [µg/mL] | MIC (Escherichia coli [18]) [µg/mL] | MIC (Escherichia coli [19]) [µg/mL] | MIC (Escherichia coli [20]) [µg/mL] | MIC (Escherichia coli [21]) [µg/mL] | MIC (Escherichia coli [22]) [µg/mL] | MIC (Escherichia coli [23]) [µg/mL] | MIC (Escherichia coli [24]) [µg/mL] | also measured |
| --- | --- | --- | --- | --- | --- | --- | --- | --- | --- | --- | --- | --- | --- | --- | --- | --- | --- | --- | --- | --- | --- |
| CC1(C)S[C@@H]2[C@H](NC(=O)[C@H](N)c3ccccc3)C(=O)N2[C@H]1C(=O)O [AMPICILLIN] | 4100 (≈ 11700 µM) | 16 (≈ 45.8 µM) | 4 (≈ 11.4 µM) | 512 (≈ 1470 µM) | 128 (≈ 366 µM) | 16 (≈ 45.8 µM) | 32 (≈ 91.6 µM) | 256 (≈ 733 µM) | 1 (≈ 2.86 µM) | 8190 (≈ 23400 µM) | 64 (≈ 183 µM) | 16 (≈ 45.8 µM) | 1 (≈ 2.86 µM) | 128 (≈ 366 µM) | 128 (≈ 366 µM) | 64 (≈ 183 µM) | 64 (≈ 183 µM) | 4 (≈ 11.4 µM) | 1 (≈ 2.86 µM) | 16 (≈ 45.8 µM) | MIC (Escherichia coli [1]): 1 µg/mL; MIC (Escherichia coli [10]): 4 µg/mL; MIC (Escherichia coli [12]): 128 µg/mL; MIC (Escherichia coli [15]): 1 µg/mL; MIC (Escherichia coli [25]): 256 µg/mL (≈ 733 µM); MIC (Escherichia coli [26]): 256 µg/mL (≈ 733 µM); MIC (Escherichia coli [27]): 16 µg/mL; MIC (Escherichia coli [28]): 32 µg/mL (≈ 91.6 µM); MIC (Escherichia coli [29]): 1 µg/mL (≈ 2.86 µM) |
| CCN1CCN(C(=O)N[C@@H](C(=O)N[C@@H]2C(=O)N3[C@@H]2SC(C)(C)[C@@H]3C(=O)O)c2ccccc2)C(=O)C1=O [PIPERACILLIN] | 1020 (≈ 1980 µM) | 4 (≈ 7.73 µM) | 4 (≈ 7.73 µM) | 128 (≈ 247 µM) | 32 (≈ 61.8 µM) | 4 (≈ 7.73 µM) | 8 (≈ 15.5 µM) | 64 (≈ 124 µM) | 2 (≈ 3.86 µM) | 1020 (≈ 1980 µM) | 8 (≈ 15.5 µM) | 8 (≈ 15.5 µM) | 2 (≈ 3.86 µM) | 16 (≈ 30.9 µM) | 16 (≈ 30.9 µM) | 8 (≈ 15.5 µM) | 16 (≈ 30.9 µM) | 4 (≈ 7.73 µM) | 1 (≈ 1.93 µM) | 4 (≈ 7.73 µM) | fold change (FC) (Klebsiella pneumoniae [30]): 2.7; MIC (Escherichia coli [31]): 1 µg/mL; MIC (Escherichia coli [32]): 0.5 µg/mL; Km (Klebsiella pneumoniae [33]): 6 µM; kcat (Klebsiella pneumoniae [33]): 42 s⁻¹; kcat/Km (Klebsiella pneumoniae [34]): 7e+06 M⁻¹ s⁻¹; MIC (Escherichia coli [35]): 4 µg/mL; MIC (Escherichia coli [25]): 128 µg/mL (≈ 247 µM); MIC (Escherichia coli [26]): 64 µg/mL (≈ 124 µM); MIC (Escherichia coli [28]): 8 µg/mL (≈ 15.5 µM); MIC (Escherichia coli [36]): 1 µg/mL; MIC (Escherichia coli [29]): 1 µg/mL (≈ 1.93 µM) |
